Test results taken from ChEMBL document CHEMBL1144824, “Oximes: metabolic activation and structure-allergenic activity relationships” (J Med Chem, 2008).

What was measured:
[1] = Dermal toxicity in CBA/Ca mouse assessed as skin sensitization stimulation index by measuring increase in [3H]thymidine incorporation at 10% w/v administered on ear dorsum by local lymph node assay relative to control; set-up: species or system Skin of body; conditions: in vivo, topical_or_ocular
Summary of the method: (§1)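 Female CBA/Ca mice, 8 weeks, n = 3 or 4 per group, 25 µL of test compound in vehicle per OECD 429 LLNA; vehicle-only controls. Day 5: 250 µL PBS with 20 µCi [3H]thymidine i.v. After 5 h, draining auricular nodes were pooled per group, cells suspended and counted by β-scintillation. SI = mean dpm/node of test group over control; SI above 3 counted positive.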

[2] = test system: Mus musculus; assay: Dermal toxicity in CBA/Ca mouse assessed as skin sensitization stimulation index by measuring increase in [3H]thymidine incorporation at 0.1% w/v administered on ear dorsum by local lymph node assay relative to control; type: organism-based, Skin of body; conditions: in vivo, topical_or_ocular; summary of the method: as §1
[3] = test system: Mus musculus; assay: Dermal toxicity in CBA/Ca mouse assessed as skin sensitization stimulation index by measuring increase in [3H]thymidine incorporation at 5% w/v administered on ear dorsum by local lymph node assay relative to control; type: organism-based, Skin of body; conditions: in vivo, topical_or_ocular; summary of the method: as §1
[4] = test system: Mus musculus; assay: Dermal toxicity in CBA/Ca mouse assessed as skin sensitization stimulation index by measuring increase in [3H]thymidine incorporation at 20% w/v administered on ear dorsum by local lymph node assay relative to control; type: organism-based, Skin of body; conditions: in vivo, topical_or_ocular; summary of the method: as §1
[5] = test system: Mus musculus; assay: Dermal toxicity in CBA/Ca mouse assessed as skin sensitization stimulation index by measuring increase in [3H]thymidine incorporation at 1% w/v administered on ear dorsum by local lymph node assay relative to control; type: organism-based, Skin of body; conditions: in vivo, topical_or_ocular; summary of the method: as §1
[6] = species on record: Mus musculus; assay: Dermal toxicity in CBA/Ca mouse assessed as drug level inducing 3 times increase in skin sensitization stimulation index by measuring [3H]thymidine incorporation relative to control; type: organism-based; conditions: in vivo
Summary of the method: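 Local lymph node assay per OECD Guideline 429 in female CBA/Ca mice, 8 weeks old, groups of 3 or 4. Each mouse got 25 µL of test compound in vehicle; controls got vehicle alone. Five days after first treatment, mice were dosed i.v. with 20 µCi [3H]thymidine in PBS. Auricular lymph nodes were pooled per group 5 h later and counted by β-scintillation. Value is the concentration giving SI (test/control) of 3.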

| Compound | Activity [1] | Activity [2] | Activity [3] | Activity [4] | Activity [5] | Activity [6] |
| --- | --- | --- | --- | --- | --- | --- |
| CC1=CCCC/C1=N\O | 7.91 | 1 | 5.03 | 11.3 | 2.36 | 160 mM |
| O/N=C\c1ccccc1 | 2.33 | 1.75 | 1.55 | 2.56 | 1.8 | > 1700 mM |
| O/N=C1/C=CCCC1 | – | 1.54 | 7.6 | – | 4.1 | 55 mM |
| CC1=C/C(=N/O)CCC1 | 5.34 | 0.76 | 5.06 | 7.3 | 2.1 | 180 mM |
| C/C=C/C(CC)=N/O | 3.34 | 0.99 | 1.69 | 6.62 | 0.99 | 790 mM |
| CC1=C(C)/C(=N/O)CCC1 | 1.16 | 1.1 | 1.43 | 1.3 | 1.24 | > 1400 mM |
| ON=C1CCCCC1 [CYCLOHEXANONE OXIME] | 1.17 | 0.96 | 0.77 | 0.84 | 0.9 | > 1800 mM |
